This passage reports IC50 results from ChEMBL document CHEMBL1134489, “Enantioselective syntheses of dopaminergic (R)- and (S)-benzyltetrahydroisoquinolines” (J Med Chem, 2001).

Experiment [1] has as its target D(2) dopamine receptor (Rattus norvegicus, UniProt P61169). Kind of experiment: Inhibition of [3H]-Raclopride binding to the rat striatal membranes. It is filed as cell membranes, Membrane. The gist of the method: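 Rat striatum homogenized in 50 mM Tris-HCl pH 7.4, washed four times by centrifugation at 20000g, resuspended in Tris with 120 mM NaCl, 5 mM KCl, 1 mM CaCl2, 1 mM MgCl2, 0.1% ascorbic acid. Membranes (200 µg protein) incubated 1 h at 25 °C with 0.5 nM [3H]raclopride plus drug. Nonspecific binding defined with 50 µM apomorphine. Filtration, scintillation counting. IC50 from 4-11 concentrations, 4-6 determinations each.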

The target of experiment [2] is Sodium-dependent dopamine transporter (Rattus norvegicus, UniProt P23977). As to the kind of experiment: Inhibition of [3H]dopamine uptake in rat striatal synaptosomes. Format: subcellular, Brain. The gist of the method: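 Synaptosomes from male Wistar rat striatum (sucrose homogenate, 1000g then 15000g pellet) in oxygenated Krebs-Ringer pH 7.6. Preincubated 5 min with 10 µM pargyline, then 5 min with 2 nM final [3H]dopamine. Stopped by ice-cold dilution and filtration. Retained radioactivity counted by liquid scintillation. IC50 from curves with 4-11 concentrations, 4-6 determinations each.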

The target in experiment [3] is D(1A) dopamine receptor (Rattus norvegicus, UniProt P18901). Kind of experiment: Inhibition of [3H]-SCH- 23390 binding to the rat striatal membranes. Format: cell membranes, Membrane. The gist of the method: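 Striatal membranes washed twice at 20000g, resuspended in Tris with 5 mM MgSO4, 0.5 mM EDTA, 0.02% ascorbic acid, sonicated. Membranes (100 µg protein) incubated 1 h at 25 °C with 0.25 nM [3H]SCH 23390 and test drug. Nonspecific binding defined with 30 µM SK&F 38393. Filtration, then scintillation counting. IC50 from curves of 4-11 concentrations, 4-6 determinations per concentration.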

Each structure is given as a SMILES string.

Chain of D(1A) dopamine receptor (P18901 whole entry): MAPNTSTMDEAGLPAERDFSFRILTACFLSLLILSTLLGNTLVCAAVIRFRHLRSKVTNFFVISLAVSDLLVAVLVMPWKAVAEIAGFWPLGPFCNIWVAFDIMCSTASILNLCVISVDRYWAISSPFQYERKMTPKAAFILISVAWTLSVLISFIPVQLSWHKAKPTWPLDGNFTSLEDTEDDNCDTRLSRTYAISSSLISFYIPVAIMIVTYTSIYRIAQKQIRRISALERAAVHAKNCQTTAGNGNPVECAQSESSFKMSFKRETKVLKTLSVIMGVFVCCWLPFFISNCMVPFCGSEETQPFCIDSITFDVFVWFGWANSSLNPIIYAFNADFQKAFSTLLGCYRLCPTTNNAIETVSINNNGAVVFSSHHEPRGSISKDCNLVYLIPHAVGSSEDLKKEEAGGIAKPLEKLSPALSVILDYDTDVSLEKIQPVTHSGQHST
Chain of Sodium-dependent dopamine transporter (P23977 whole entry): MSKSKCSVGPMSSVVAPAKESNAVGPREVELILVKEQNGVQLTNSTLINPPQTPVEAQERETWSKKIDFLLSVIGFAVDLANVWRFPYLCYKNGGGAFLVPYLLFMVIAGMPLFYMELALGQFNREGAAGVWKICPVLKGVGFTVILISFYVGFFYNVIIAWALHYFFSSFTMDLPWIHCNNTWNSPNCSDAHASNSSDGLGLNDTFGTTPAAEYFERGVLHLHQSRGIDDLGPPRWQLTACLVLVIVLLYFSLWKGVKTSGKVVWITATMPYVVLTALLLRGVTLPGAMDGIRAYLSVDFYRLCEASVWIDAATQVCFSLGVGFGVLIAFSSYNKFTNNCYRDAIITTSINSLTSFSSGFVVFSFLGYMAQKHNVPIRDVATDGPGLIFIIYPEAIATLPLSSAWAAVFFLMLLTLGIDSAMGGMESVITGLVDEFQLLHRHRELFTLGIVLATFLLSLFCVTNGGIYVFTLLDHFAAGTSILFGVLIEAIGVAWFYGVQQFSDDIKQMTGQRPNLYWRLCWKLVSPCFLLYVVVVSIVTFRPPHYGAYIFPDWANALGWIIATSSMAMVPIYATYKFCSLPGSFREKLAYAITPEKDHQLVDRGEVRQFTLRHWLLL
Chain of D(2) dopamine receptor (P61169 whole entry): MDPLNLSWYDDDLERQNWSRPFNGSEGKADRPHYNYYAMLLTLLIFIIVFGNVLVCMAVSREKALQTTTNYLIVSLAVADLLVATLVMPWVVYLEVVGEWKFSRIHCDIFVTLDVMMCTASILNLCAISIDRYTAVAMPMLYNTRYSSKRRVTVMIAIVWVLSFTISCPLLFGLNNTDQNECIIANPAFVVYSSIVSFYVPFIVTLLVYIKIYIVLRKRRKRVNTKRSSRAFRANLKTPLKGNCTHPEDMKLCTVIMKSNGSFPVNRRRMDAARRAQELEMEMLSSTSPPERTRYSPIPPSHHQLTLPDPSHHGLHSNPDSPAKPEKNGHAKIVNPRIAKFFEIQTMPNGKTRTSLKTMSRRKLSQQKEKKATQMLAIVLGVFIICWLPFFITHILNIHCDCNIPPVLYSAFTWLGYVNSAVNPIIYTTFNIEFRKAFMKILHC

With `c1ccc(C[C@H]2NCCc3cc4c(cc32)OCO4)cc1`, the IC50 in experiment [1] is 53.1 µM; in experiment [2], 6.8 µM; in experiment [3] it was greater than 100 µM.

Take `CCCN1CCc2cc(O)c(O)cc2[C@@H]1Cc1ccccc1`: the values for the half-maximal inhibitory concentration (IC50) in experiment [1], in experiment [2] and in experiment [3] were 14.7 µM, 64.8 µM and 16.6 µM, respectively.

With `CCCN1CCc2cc3c(cc2[C@H]1Cc1ccccc1)OCO3`, the IC50 in experiment [1] is greater than 100 µM; in experiment [2], 43.6 µM; in experiment [3], greater than 100 µM.

With `CCCN1CCc2cc3c(cc2[C@@H]1Cc1ccccc1)OCO3`, the IC50 turned out to be 21.9 µM in experiment [1], 20.3 µM in experiment [2] and 51.9 µM in experiment [3].

With `CCCN1CCc2cc(O)c(O)cc2[C@H]1Cc1ccccc1`, the IC50 in experiment [1] was 61.2 µM; in experiment [2] it was 91.5 µM; in experiment [3], greater than 100 µM.

Consider `c1ccc(C[C@@H]2NCCc3cc4c(cc32)OCO4)cc1`, for which the IC50 came to 4 µM in experiment [1], 3.6 µM in experiment [2] and 23.9 µM in experiment [3].
